TAAR1 antagonist – human TAAR1 antagonists, primary screen, Fluo-8 calcium fluorescence, CHO RD-HGA16 cells; 360,000 tested, 1.5% active; inhibition, % at 3 µM; Trace amine-associated receptor 1 (Homo sapiens), Q96RJ0; antagonist;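 active = inhibition above a per-plate cutoff, the mean inhibition of test compounds on that plate plus 3 SD, cut at about 49% in these data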;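 also: 0% = DMSO plus EC80 beta-PEA response and 100% = DMSO alone without agonist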
Target sequence (Q96RJ0 whole entry, looked up): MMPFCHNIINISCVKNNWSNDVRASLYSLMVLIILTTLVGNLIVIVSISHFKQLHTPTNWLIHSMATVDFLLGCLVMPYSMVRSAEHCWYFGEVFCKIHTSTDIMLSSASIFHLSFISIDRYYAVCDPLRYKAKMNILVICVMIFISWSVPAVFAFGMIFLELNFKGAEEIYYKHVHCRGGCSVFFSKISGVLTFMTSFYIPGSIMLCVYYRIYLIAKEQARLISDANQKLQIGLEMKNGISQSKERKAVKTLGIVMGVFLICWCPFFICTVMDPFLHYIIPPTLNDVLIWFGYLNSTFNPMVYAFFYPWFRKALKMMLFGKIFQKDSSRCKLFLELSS
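Test system: CHO RD-HGA16 cells bearing hTAAR1 | Reagent: β-PEA, EC80 | Compound dosing: 3 µM, single point | Schedule: Dye loading 75 min at 37 °C, then 30 min room temperature | Signal: Calcium fluorescence with Fluo-8 | Evaluation: Percent inhibition of PEA-evoked calcium signal, max/basal emission ratio | Control set: DMSO-only wells and EC80 β-PEA-stimulated wells | Repeats: Singlicate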
m5-HT2A agonist – mouse Htr2a agonists via beta-arrestin recruitment, primary screen, cell-based, luminescence | CHO-K1 mHTR2A beta-arrestin complementation; percent of 30 µM serotonin response | activation, % at 7.6 µM | 360,000 tested, 0.66% active;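 active = activation above a run cutoff, the mean activation of all tested compounds plus 3 SD, cut at about 14% in these data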;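 also: 0% = plate median of compound wells and 100% = 30 µM serotonin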
MC4R ag barr – MC4R agonists recruiting beta-arrestin, primary screen, cell-based, luminescence, agonist arm of biased-ligand search. Melanocortin receptor 4 (Homo sapiens), P32245. U2OS MC4R beta-arrestin complementation; percent of melanotan II response, DMSO zero. activation, % at 8.9 µM. 360,000 tested, 0.98% active. AID 540308, 2011;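 active = activation above a per-plate cutoff, the mean activation of sample wells on that plate plus 3 SD, cut at about 8% in these data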
Target sequence (P32245 whole entry, looked up): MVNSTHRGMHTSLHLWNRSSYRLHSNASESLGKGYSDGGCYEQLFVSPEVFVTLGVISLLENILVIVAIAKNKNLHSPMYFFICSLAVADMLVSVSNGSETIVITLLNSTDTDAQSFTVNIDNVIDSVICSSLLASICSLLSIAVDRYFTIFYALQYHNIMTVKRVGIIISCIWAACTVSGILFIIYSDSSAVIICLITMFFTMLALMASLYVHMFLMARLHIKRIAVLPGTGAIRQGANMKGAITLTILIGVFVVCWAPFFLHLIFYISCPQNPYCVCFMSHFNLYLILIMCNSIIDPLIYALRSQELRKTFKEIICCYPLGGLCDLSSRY
MC4R antag cAMP – MC4R antagonists of cAMP signaling, primary screen, cell-based, TR-FRET, antagonist arm of biased-ligand search; inhibition, % at 6.5 µM; 360,000 tested, 0.48% active; Melanocortin receptor 4 (Homo sapiens), P32245; MC4R-expressing cells, MTII-stimulated cAMP, LANCE TR-FRET;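 active = inhibition above its plate's cutoff, the mean of tested wells on that plate plus 3 SD, cut at about 29% in these data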;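 also: 0% = Melanotan II alone and 100% = Melanotan II plus saturating MCL0020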
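material = U2OS cells stably expressing human melanocortin 4 receptor (MC4R) | also added = Melanotan II challenge | dosing = single nominal compound dose of 6.5 µM | detection = TR-FRET with Eu-cAMP and labeled anti-cAMP, 671 nm | replication = singlicate | timing = compound 30 min, challenge 1 h, detection 1 h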
TAAR1 agonist – human TAAR1 agonists, primary screen, Fluo-8 calcium fluorescence, CHO RD-HGA16 cells; 360,000 tested, 0.99% active; Trace amine-associated receptor 1 (Homo sapiens), Q96RJ0; activation, % at 3 µM; vehicle wells 0%, saturating PEA agonist 100%;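 active = activation above the mean activation of all test compounds in the run plus 3 SD, cut at about 38% in these data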
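System: CHO-derived RD-HGA16 cells with stable Gα16 and human TAAR1 / Times: 17-24 h plating, Fluo-8 75 min 37 °C, 30 min RT / Technique: calcium-sensitive Fluo-8 signal, excitation 470-495, emission 515-575 nm / Measure: % activation relative to PEA EC100 response / Benchmarks: DMSO and PEA EC100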
Beta2AR agonist – beta2AR agonists driving receptor internalization, primary screen, cell-based, FAP fluorogen, flow cytometry | Am2.2-beta2AR cells | response, % (test concentration not listed) | 340,000 tested, 0.43% active | AID 504454, 2011;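 active = response above a set limit, near 3 SD of response in nonfluorescent compounds, cut at about 42% in these data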
TAAR1 ag confirm – human TAAR1 agonists, retest of hits, confirmation, Fluo-8 calcium fluorescence, CHO RD-HGA16 cells. shares compounds with TAAR1 agonist. scaled: DMSO 0%, maximal phenethylamine 100%. activation, % at 3 µM. 2,400 tested, 82% active. AID 651783, 2012;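 active = activation above a cutoff set at the run's mean compound activation plus 3 SD, cut at about 39% in these data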
Ga16 ag counter – nonselective calcium mobilization agonists, CHO-Ga16 cells, counter-screen for hTAAR1 agonist project, cell-based, fluorescence, CHO-Ga16 parental line. 2,400 tested, 50% active. shares compounds with TAAR1 agonist. AID 651787, 2012. Fluo-8 calcium fluorescence; normalized to maximal ATP response, DMSO zero. activation, % at 3 µM;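 active = activation above the run cutoff, the mean activation over all tested wells plus 3 SD, cut at about 12% in these data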;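 also: 0% = DMSO wells and 100% = maximal ATP response on the peak over basal ratio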
TAAR1 desens – TAAR1 desensitization by agonist hits, confirmation, counter-screen for TAAR1 agonist project, cell-based, fluorescence, tachyphylaxis; inhibition, % at 3 µM; 2,400 tested, 46% active; shares compounds with TAAR1 agonist; CHO RD-HGA16 hTAAR1, Fluo-8 calcium, beta-PEA response inhibition;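 active = inhibition above the run cutoff, the mean inhibition of all test compounds plus 3 SD, cut at about 49% in these data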;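 also: beta-PEA stimulus applied at its EC80; loss of beta-PEA calcium signal after compound pretreatment read as receptor desensitization; 0% = DMSO with beta-PEA at EC80 and 100% = DMSO alone without agonist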
Ga16 nonsel ant – inhibition of ATP-evoked calcium response in CHO-Ga16 cells, counter-screen for TAAR1 agonist project, cell-based, fluorescence. shares compounds with TAAR1 agonist. inhibition, % at 3 µM. AID 651952, 2012. 2,400 tested, 39% active. CHO-Ga16 ATP-induced calcium, Fluo-8 fluorescence;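 active = inhibition above the plate's mean compound inhibition plus 3 SD, computed per plate, cut at about 22% in these data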;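 also: 0% = EC80 ATP with DMSO and 100% = DMSO wells without ATP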
An asterisk follows results filed as active; nt = no result shown; + = active, no number. The list is not random: actives were taken first. Their share in the collection is about 4.3%.

SMILES	TAAR1 antagonist	m5-HT2A agonist	MC4R ag barr	MC4R antag cAMP	TAAR1 agonist	Beta2AR agonist	TAAR1 ag confirm	Ga16 ag counter	TAAR1 desens	Ga16 nonsel ant
CCOC(=O)Cn1cc(/C=C/[N+](=O)[O-])c2ccccc21	4	0	-1	-7	12	22	nt	nt	nt	nt
CCN=C1NN=C(c2cc(C)n(CCc3ccccc3)c2C)CS1	63*	7	4	-10	82*	10	101*	4	93*	5
COc1ccc(CC(N)c2csc(NC(=O)Nc3cccc(C(F)(F)F)c3)n2)cc1 (configuration not stated)	65*	2	0	2	85*	nt	80*	42*	65*	54*
O=C1c2cccc3c(N4CCCCC4)ccc(c23)C(=O)N1c1cccc(O)c1	79*	5	-2	15	121*	-154	27	32*	38	48*
Cc1ccc(C(C2=C(O)CC(C)(C)CC2=O)C2C(=O)CC(C)(C)CC2=O)s1 (configuration not stated)	-11	0	-1	13	35	21	nt	nt	nt	nt
COC(=O)CC#C[C@H](C)[C@@H](NS(C)(=O)=O)C1CCCCC1	-3	nt	nt	nt	0	nt	nt	nt	nt	nt
C#Cc1cccc(N2C(=O)C3C4C=CC(C3C2=O)C2C(=O)N(c3cccc(C#C)c3)C(=O)C42)c1 (configuration not stated)	-10	0	-2	-2	2	-4	nt	nt	nt	nt
C[C@H](CO)N1C[C@H](C)[C@@H](CN(C)C(=O)NC2CCCCC2)OCc2cn(nn2)CCCC1=O	-6	nt	nt	nt	1	nt	nt	nt	nt	nt
O=C(COC(=O)/C=C/c1ccccc1Cl)NCc1ccccc1	0	-4	1	-4	3	-3	nt	nt	nt	nt
COc1ccc(NC(=S)N2CCCC(c3nc4ccc(C)cc4[nH]3)C2)c(OC)c1 (configuration not stated)	-4	-2	-2	14	98*	1	0	1	-4	2
CN(C)/C=C1\C=C2C(=O)c3ccccc3N2C1=O	87*	-3	-2	-45	413*	nt	+	+	104*	94*
COc1cccc(-c2c(C(=O)N/N=C(\C)c3ccco3)nnn2-c2nonc2N)c1	17	0	-2	0	115*	-8	128*	88*	49*	18
CC(C)NC(=O)C1C(c2ccc(C(F)(F)F)cc2)=Nc2ccccc2N1C(=O)c1cccc(C(F)(F)F)c1 (configuration not stated)	-22	0	nt	nt	-2	nt	nt	nt	nt	nt
Cc1nc2ccccc2c2oc(C(=O)N3CCN(C(=O)c4ccco4)CC3)cc12	6	3	-1	0	1	-16	nt	nt	nt	nt
CCc1cccc(C)c1NC(=O)COC(=O)CNS(=O)(=O)/C=C/c1ccccc1	-18	-3	0	15	0	-1	nt	nt	nt	nt
N#Cc1ccc(N=c2ssnc2Cl)cc1	11	4	-1	13	48*	4	53*	44*	28	25*
O=C(COc1ccc(F)cc1Br)N1CCc2ccccc21	83*	1	6	2	76*	3	1	3	-7	1
CC(=O)c1ccc(NC(=O)COC(=O)CCN2C(=O)c3cccc([N+](=O)[O-])c3C2=O)cc1	-4	-2	-4	22	2	4	nt	nt	nt	nt
Cc1cc(C(=O)NC2CCCc3c2cnn3-c2ccc(C(C)(C)C)cc2)n[nH]1 (configuration not stated)	-9	1	-1	3	3	17	nt	nt	nt	nt
CCCCCCc1ccc(N2C[C@H](Cc3ccccc3)[C@@H](CC(=O)Nc3ccccc3)C2=O)cc1	-15	0	1	1	2	2	nt	nt	nt	nt
Cc1cc(C(=O)COC(=O)C2=NNC(=O)CC2)c(C)n1CCc1ccccc1	15	-2	-2	3	61*	4	86*	3	76*	10
Cc1nn(C)c(Cl)c1/C=N/OC(=O)c1ccc(F)cc1	11	-1	-2	2	88*	2	3	2	3	10
C[C@@H]1ON(C)[C@H]2C[C@H]3c4cc(-c5ccc(F)cc5)ccc4CCN3C[C@@H]12	-15	nt	nt	nt	2	nt	nt	nt	nt	nt
COc1ccc2c(c1OC)C(=O)N1c3ccccc3SC21 (configuration not stated)	6	5	0	7	9	-18	nt	nt	nt	nt
O=C(C1CC1)N1CCN(c2nc3ccccc3s2)CC1	2	0	0	19	1	-3	nt	nt	nt	nt
C/C(=N/NC(=O)c1ccncc1)c1cc2ccc(O)cc2oc1=O	19	-2	0	-1	90*	-8	134*	153*	6	11
Cc1cc(Br)c2nc(-c3ccc(F)cc3)c(Cc3cccc(Cl)c3)n2c1	-6	nt	nt	nt	0	nt	nt	nt	nt	nt
CCC(C)NCCOc1ccc(C(C)(C)c2ccccc2)cc1 (configuration not stated)	-7	-8	0	5	54*	8	69*	39*	34	26*
COc1ccc(NC(=O)c2cc3c(=O)n4ccccc4nc3n2C)cc1OC	-11	-2	-1	-11	3	-1	nt	nt	nt	nt

High-throughput results deposited in PubChem BioAssay by several laboratories.
